Test results from ChEMBL document CHEMBL4020830, “Design, Synthesis, and Evaluation of a Novel Series of Indole Sulfonamide Peroxisome Proliferator Activated Receptor (PPAR) α/γ/δ Triple Activators: Discovery of Lanifibranor, a New Antifibrotic Clinical Candidate” (J Med Chem, 2018).
Values belong to the molecule of their own block, whether it stands above or below them.

Experiments:
Rattus norvegicus [1] = assay: Toxicity in Sprague-Dawley rat assessed as increase in heart weight at 30 mg/kg for 6 weeks; type: organism-based; conditions: in vivo, 1008 h
Rattus norvegicus [2] = assay: Toxicity in Sprague-Dawley rat assessed as reduction in hematocrit level at 10 mg/kg for 4 weeks; type: organism-based; conditions: in vivo, 672 h
Rattus norvegicus [3] = assay: Toxicity in Sprague-Dawley rat assessed as increase in plasma volume at 10 mg/kg for 4 weeks by evans blue dye based assay; type: organism-based; conditions: in vivo, 672 h
Rattus norvegicus [4] = assay: Toxicity in Sprague-Dawley rat assessed as increase in heart weight at 10 mg/kg for 6 weeks; type: organism-based; conditions: in vivo, 1008 h
[5] = target: T1, Peroxisome proliferator-activated receptor alpha (Homo sapiens, UniProt Q07869); assay: Transactivation of human GAL4-fused PPARalpha LBD expressed in African green monkey COS7 cells co-expressing 5Gal4 pGL3 TK Luc after overnight incubation by luciferase reporter gene assay; type: cell-based
T1 sequence (Q07869 whole entry): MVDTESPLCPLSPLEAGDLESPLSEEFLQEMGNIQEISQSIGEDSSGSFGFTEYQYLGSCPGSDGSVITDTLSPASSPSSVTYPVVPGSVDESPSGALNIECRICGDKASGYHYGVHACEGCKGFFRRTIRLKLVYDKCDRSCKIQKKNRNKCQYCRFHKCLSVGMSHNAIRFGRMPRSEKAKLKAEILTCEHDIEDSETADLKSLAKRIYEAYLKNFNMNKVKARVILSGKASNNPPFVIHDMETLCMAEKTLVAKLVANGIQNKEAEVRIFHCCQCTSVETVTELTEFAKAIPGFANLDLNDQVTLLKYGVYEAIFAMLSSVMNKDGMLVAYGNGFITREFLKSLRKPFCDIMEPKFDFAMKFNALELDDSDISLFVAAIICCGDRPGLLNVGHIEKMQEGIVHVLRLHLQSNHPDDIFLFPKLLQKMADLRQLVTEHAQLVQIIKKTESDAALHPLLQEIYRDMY
Procedure, shortened: (§1)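 Cell-based Gal-4 transactivation assay in COS-7 cells transfected with PPARα, PPARδ or PPARγ ligand-binding domain. EC50 and Emax were derived, with Emax as maximum activation in percent of control. EC50s are means of at least two independent experiments performed in triplicate.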

[6] = target: T2, Peroxisome proliferator-activated receptor alpha (Homo sapiens) (UniProt Q07869); assay: Transactivation of human GAL4-fused PPARalpha LBD expressed in African green monkey COS7 cells co-expressing 5Gal4 pGL3 TK Luc after overnight incubation by luciferase reporter gene assay relative to fenofibric acid; type: cell-based; procedure, shortened: as §1
T2 sequence (whole entry): T1 sequence (Q07869 whole entry)

[7] = target: T3, Peroxisome proliferator-activated receptor delta (Homo sapiens, UniProt Q03181); assay: Transactivation of human GAL4-fused PPARdelta LBD expressed in African green monkey COS7 cells co-expressing 5Gal4 pGL3 TK Luc after overnight incubation by luciferase reporter gene assay; type: cell-based; procedure, shortened: as §1
T3 sequence (Q03181 whole entry): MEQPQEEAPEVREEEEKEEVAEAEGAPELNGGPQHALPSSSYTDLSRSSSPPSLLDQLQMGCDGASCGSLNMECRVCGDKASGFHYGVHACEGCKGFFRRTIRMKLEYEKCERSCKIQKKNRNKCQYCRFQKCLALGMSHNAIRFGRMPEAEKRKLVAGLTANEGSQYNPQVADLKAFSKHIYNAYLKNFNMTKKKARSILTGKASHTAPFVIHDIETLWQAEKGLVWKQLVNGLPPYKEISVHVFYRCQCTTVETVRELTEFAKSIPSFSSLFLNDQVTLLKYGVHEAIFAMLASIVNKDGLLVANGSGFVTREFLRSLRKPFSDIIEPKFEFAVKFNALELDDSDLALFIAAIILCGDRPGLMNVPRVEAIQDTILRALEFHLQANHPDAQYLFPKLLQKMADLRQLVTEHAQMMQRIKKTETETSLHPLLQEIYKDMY

[8] = target: T4, Peroxisome proliferator-activated receptor delta (Homo sapiens) (UniProt Q03181); assay: Transactivation of human GAL4-fused PPARdelta LBD expressed in African green monkey COS7 cells co-expressing 5Gal4 pGL3 TK Luc after overnight incubation by luciferase reporter gene assay relative to GW501516; type: cell-based; procedure, shortened: as §1
T4 sequence (whole entry): T3 sequence (Q03181 whole entry)

[9] = target: T5, Peroxisome proliferator-activated receptor gamma (Homo sapiens, UniProt P37231); assay: Transactivation of human GAL4-fused PPARgamma LBD expressed in African green monkey COS7 cells co-expressing 5Gal4 pGL3 TK Luc after overnight incubation by luciferase reporter gene assay; type: cell-based; procedure, shortened: as §1
T5 sequence (P37231 whole entry): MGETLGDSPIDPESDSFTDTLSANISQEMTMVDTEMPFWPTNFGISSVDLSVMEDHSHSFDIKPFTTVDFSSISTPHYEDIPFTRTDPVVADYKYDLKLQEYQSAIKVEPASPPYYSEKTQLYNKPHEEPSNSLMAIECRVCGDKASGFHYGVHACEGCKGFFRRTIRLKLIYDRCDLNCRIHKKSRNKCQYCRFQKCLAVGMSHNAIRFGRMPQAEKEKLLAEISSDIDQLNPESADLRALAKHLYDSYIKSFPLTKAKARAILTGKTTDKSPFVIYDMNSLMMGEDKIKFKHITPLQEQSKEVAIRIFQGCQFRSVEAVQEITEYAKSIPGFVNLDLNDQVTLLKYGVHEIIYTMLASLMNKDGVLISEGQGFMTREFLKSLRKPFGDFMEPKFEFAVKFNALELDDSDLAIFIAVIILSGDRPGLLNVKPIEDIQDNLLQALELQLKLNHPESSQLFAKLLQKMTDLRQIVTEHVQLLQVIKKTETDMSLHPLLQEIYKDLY

[10] = target: T6, Peroxisome proliferator-activated receptor gamma (Homo sapiens) (UniProt P37231); assay: Transactivation of human GAL4-fused PPARgamma LBD expressed in African green monkey COS7 cells co-expressing 5Gal4 pGL3 TK Luc after overnight incubation by luciferase reporter gene assay relative to rosiglitazone; type: cell-based; procedure, shortened: as §1
T6 sequence (whole entry): T5 sequence (P37231 whole entry)

[11] = Cmax in C57Bl6 mouse at 10 mg/kg, po administered as single oral dose; type: ADME, organism-based; conditions: in vivo
Procedure, shortened: (§2)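 Single oral dose of 10 mg/kg in methyl cellulose vehicle given to C57Bl6 mice. Plasma was sampled over a 24 h period. […]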

[12] = Tmax in C57Bl6 mouse at 10 mg/kg, po administered as single oral dose; type: ADME, organism-based; conditions: in vivo; procedure, shortened: as §2
[13] = AUC (infinity) in C57Bl6 mouse at 10 mg/kg, po administered as single oral dose; type: ADME, organism-based; conditions: in vivo; procedure, shortened: as §2
Rattus norvegicus [14] = assay: Toxicity in Sprague-Dawley rat assessed as reduction in hematocrit level at 100 mg/kg for 4 weeks; type: organism-based; conditions: in vivo, 672 h
Procedure, shortened: (§3)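 Sprague-Dawley rats were treated at 100 and 1000 mg/kg. Hematocrit and plasma volume were assessed after 4 weeks of treatment and heart weight after 6 weeks. Each was compared with the control group by one-way ANOVA followed by Dunnett's test.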

Rattus norvegicus [15] = assay: Toxicity in Sprague-Dawley rat assessed as increase in plasma volume at 100 mg/kg for 4 weeks by evans blue dye based assay; type: organism-based; conditions: in vivo, 672 h; procedure, shortened: as §3
Rattus norvegicus [16] = assay: Toxicity in Sprague-Dawley rat assessed as increase in heart weight at 100 mg/kg for 6 weeks; type: organism-based; conditions: in vivo, 1008 h; procedure, shortened: as §3

SMILES: CN(CCOc1ccc(CC2SC(=O)NC2=O)cc1)c1ccccn1 (stereo unspecified) [ROSIGLITAZONE]
- Activity (Rattus norvegicus [1]): Toxic

SMILES: CCO[C@@H](Cc1ccc(OCCc2ccc(OS(C)(=O)=O)cc2)cc1)C(=O)O [TESAGLITAZAR]
- Activity (Rattus norvegicus [2]): Toxic
- Activity (Rattus norvegicus [3]): Toxic
- Activity (Rattus norvegicus [4]): Toxic

- EC50 [5]: 956 nM
- Emax [6]: 51%
- EC50 [7]: 645 nM
- Emax [8]: 46%
- EC50 [9]: 284 nM
- Emax [10]: 46%
- Cmax [11]: 11800 ng/mL
- Tmax [12]: 1 h
- AUC(0-inf) [13]: 51100 ng·h/mL
SMILES: O=C(O)CCCc1cc2cc(Cl)ccc2n1S(=O)(=O)c1ccccc1

SMILES: COc1ccc(OC(=O)N(CC(=O)O)Cc2ccc(OCCc3nc(-c4ccccc4)oc3C)cc2)cc1 [MURAGLITAZAR]
- Activity (Rattus norvegicus [14]): Toxic
- Activity (Rattus norvegicus [15]): Toxic
- Activity (Rattus norvegicus [16]): Toxic
